≈ marks a conversion by molar mass, not a printed value. Calls of active or inactive are those of the source. No cut-off for these calls is given here.
How the values were obtained:
Human rhinovirus sp. [1] = experiment: In vitro concentration required to inhibit 80 percent of human rhinovirus 15 serotypes was determined by TCID50 assay; assay type: functional
In short: (§1)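 HeLa monolayers were infected with a virus dilution giving 80-100% CPE in 3 days without drug. Compound was serially diluted in 10 2-fold steps onto the infected cells and incubated 3 days at 33 °C in 2.5% CO2. Cells were fixed with 5% glutaraldehyde and stained with 0.25% crystal violet.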

Human rhinovirus sp. [2] = experiment: In vitro concentration required to inhibit 80 percent of human rhinovirus 54 serotypes was determined by TCID50 assay; assay type: functional
Human rhinovirus sp. [3] = experiment: In vitro concentration required to inhibit 80 percent of human rhinovirus 15 serotypes was determined by TCID50 assay;c inactive against majority of serotypes; assay type: functional, organism-based; in short: as §1
Human rhinovirus sp. [4] = experiment: In vitro concentration required to inhibit 80 percent of human rhinovirus 15 serotypes was determined by TCID50 assay;c= inactive against majority of serotypes; assay type: functional, organism-based; in short: as §1

Row | Structure (SMILES) | MIC80 (Human rhinovirus sp. [1]) [µM] | other results
1 | CCOc1nc(-c2cc(C)c(OCCCc3cc(C)no3)c(C)c2)no1 | 0.23 (≈ 0.0822 µg/mL) | 
2 | Cc1cc(CCCOc2c(C)cc(-c3nnc(C)o3)cc2C)on1 | 3.7 (≈ 1.21 µg/mL) | 
3 | Cc1cc(CCCOc2c(C)cc(-c3noc(C(C)C)n3)cc2C)on1 | 0.93 (≈ 0.331 µg/mL) | 
4 | COCc1cc(CCCOc2c(C)cc(-c3noc(C)n3)cc2C)on1 | 0.22 (≈ 0.0786 µg/mL) | MIC80 (Human rhinovirus sp. [2]): 0.45 µM (≈ 0.161 µg/mL)
5 | Cc1cc(CCCOc2c(C)cc(-c3noc(N)n3)cc2C)on1 |  | MIC80 (Human rhinovirus sp. [3]): inactive
6 | Cc1cc(CCCOc2c(C)cc(-c3nnn(C)n3)cc2C)on1 | 0.71 (≈ 0.232 µg/mL) | 
7 | COCc1cc(CCCOc2c(Cl)cc(-c3noc(C)n3)cc2Cl)on1 | 0.18 (≈ 0.0717 µg/mL) | MIC80 (Human rhinovirus sp. [2]): 0.19 µM (≈ 0.0757 µg/mL)
8 | Cc1cc(CCCOc2c(C)cc(-c3noc(C4CC4)n3)cc2C)on1 | 0.54 (≈ 0.191 µg/mL) | 
9 | Cc1cc(CCCOc2c(C)cc(-c3noc(C)n3)cc2C)on1 | 0.26 (≈ 0.0851 µg/mL) | MIC80 (Human rhinovirus sp. [2]): 0.3 µM (≈ 0.0982 µg/mL)
10 | CCc1cc(CCCOc2c(C)cc(-c3noc(CC)n3)cc2C)on1 | 0.4 (≈ 0.142 µg/mL) | 
11 | Cc1cc(CCCOc2c(C)cc(-c3noc(S)n3)cc2C)on1 |  | MIC80 (Human rhinovirus sp. [3]): inactive
12 | CCCc1nc(-c2cc(C)c(OCCCc3cc(C)no3)c(C)c2)no1 | 0.79 (≈ 0.281 µg/mL) | 
13 | CCc1nc(-c2cc(C)c(OCCCc3cc(C)no3)c(C)c2)no1 | 0.32 (≈ 0.109 µg/mL) | 
14 | COc1nc(-c2cc(C)c(OCCCc3cc(C)no3)c(C)c2)no1 | 0.39 (≈ 0.134 µg/mL) | 
15 | CCOCc1cc(CCCOc2c(C)cc(-c3noc(C)n3)cc2C)on1 | 0.19 (≈ 0.0706 µg/mL) | 
16 | CNc1nc(-c2cc(C)c(OCCCc3cc(C)no3)c(C)c2)no1 | 0.95 (≈ 0.325 µg/mL) | 
17 | CSCc1cc(CCCOc2c(C)cc(-c3noc(C)n3)cc2C)on1 | 0.32 (≈ 0.12 µg/mL) | 
18 | Cc1cc(CCCOc2c(C)cc(-c3noc(C(C)O)n3)cc2C)on1 (centres undefined) |  | MIC80 (Human rhinovirus sp. [4]): inactive
19 | CCc1nc(-c2cc(C)c(OCCCc3cc(COC)no3)c(C)c2)no1 | 0.21 (≈ 0.078 µg/mL) | 

Row | Structure (SMILES) | MIC80 (Human rhinovirus sp. [1]) [µM] | other results
20 | Cc1nc(-c2cc(C)c(OCCCc3cc(CCO)no3)c(C)c2)no1 | 1.5 (≈ 0.536 µg/mL) | 
21 | CC(=O)Nc1nc(-c2cc(C)c(OCCCc3cc(C)no3)c(C)c2)no1 |  | MIC80 (Human rhinovirus sp. [3]): inactive
22 | Cc1nc(-c2cc(C)c(OCCCc3cc(CS(C)(=O)=O)no3)c(C)c2)no1 | 0.77 (≈ 0.312 µg/mL) | 
23 | CCc1cc(CCCOc2c(C)cc(-c3noc(C)n3)cc2C)on1 | 0.26 (≈ 0.0888 µg/mL) | 
24 | CCCc1cc(CCCOc2c(C)cc(-c3noc(C)n3)cc2C)on1 | 0.21 (≈ 0.0746 µg/mL) | MIC80 (Human rhinovirus sp. [2]): 0.26 µM (≈ 0.0924 µg/mL)
25 | Cc1cc(CCCCCOc2c(Cl)cc(C3=NCCO3)cc2Cl)on1 [WIN-54954] | 0.9 (≈ 0.345 µg/mL) | 
26 | Cc1cc(CCCOc2c(C)cc(-c3nc(C)no3)cc2C)on1 | 0.73 (≈ 0.239 µg/mL) | 
27 | Cc1cc(CCCOc2c(C)cc(-c3ncon3)cc2C)on1 |  | MIC80 (Human rhinovirus sp. [4]): inactive
28 | Cc1nc(-c2cc(C)c(OCCCc3cc(CO)no3)c(C)c2)no1 | 0.73 (≈ 0.251 µg/mL) | 
29 | Cc1cc(CCCOc2c(C)cc(-c3noc(CO)n3)cc2C)on1 | 3.6 (≈ 1.24 µg/mL) | 
30 | CCc1cc(CCCOc2c(C)cc(-c3ncon3)cc2C)on1 | 3.2 (≈ 1.05 µg/mL) | 
31 | Cc1cc(CCCOc2c(C)cc(-c3noc(N(C)C)n3)cc2C)on1 | 0.8 (≈ 0.285 µg/mL) | 
32 | Cc1cc(CCCOc2c(C)cc(-c3noc(O)n3)cc2C)on1 |  | MIC80 (Human rhinovirus sp. [4]): inactive
33 | Cc1cc(CCCOc2c(Cl)cc(-c3noc(C)n3)cc2Cl)on1 | 0.19 (≈ 0.07 µg/mL) | MIC80 (Human rhinovirus sp. [2]): 0.3 µM (≈ 0.11 µg/mL)
34 | CCc1cc(CCCOc2c(Cl)cc(-c3noc(C)n3)cc2Cl)on1 | 0.22 (≈ 0.0841 µg/mL) | MIC80 (Human rhinovirus sp. [2]): 0.23 µM (≈ 0.0879 µg/mL)
35 | Cc1nc(-c2cc(C)c(OCCCc3cc(C[S+](C)[O-])no3)c(C)c2)no1 (centres undefined) | 1 (≈ 0.389 µg/mL) | 
36 | COCCc1cc(CCCOc2c(C)cc(-c3noc(C)n3)cc2C)on1 | 0.24 (≈ 0.0891 µg/mL) | 
37 | COCc1nc(-c2cc(C)c(OCCCc3cc(C)no3)c(C)c2)no1 | 0.43 (≈ 0.154 µg/mL) | 
38 | Cc1nc(-c2cc(C)c(OCCCc3cc(C4CC4)no3)c(C)c2)no1 | 0.2 (≈ 0.0707 µg/mL) | 

Reference: ChEMBL document CHEMBL1127597, “Oxadiazoles as ester bioisosteric replacements in compounds related to disoxaril. Antirhinovirus activity” (1994)
